Data on six molecules can be found in paper PMC4928098 (NeuroImage, 2016).

Where two headings read alike, the source gives them in different places.

One data set concerns the target P-gp (ABCB1) (Homo sapiens, UniProt P08183). The class given is cell-based. Conditions: for Percent Inhibition (%) of the fluorescent substrate: P-gp, rhodamine-123 efflux, human cancer cells. In a few lines: (§1)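 Human cancer cells overexpressing a transporter, plus parental cells, were analysed by flow cytometry for efflux of a fluorescent probe: rhodamine-123 for P-gp, mitoxantrone for BCRP, calcein-AM for MRP1. Conditions were untreated parental cells, expressing cells with a transporter-specific inhibitor, expressing cells with test compound at 20 or 50 µM, and untreated expressing cells. Fluorescence was recorded on 10,000 cells and expressed as percent inhibition.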

The next data set deals with MRP1 (ABCC1) (Homo sapiens, UniProt P33527). The data set is classed as cell-based. The following applies: for Percent Inhibition (%) of the fluorescent substrate: Mrp1, calcein-AM efflux, human cancer cells. In a few lines: as §1
Another data set concerns the target T1, BCRP (ABCG2) (Homo sapiens, UniProt Q9UNQ0).
T1 sequence (Q9UNQ0 1-655): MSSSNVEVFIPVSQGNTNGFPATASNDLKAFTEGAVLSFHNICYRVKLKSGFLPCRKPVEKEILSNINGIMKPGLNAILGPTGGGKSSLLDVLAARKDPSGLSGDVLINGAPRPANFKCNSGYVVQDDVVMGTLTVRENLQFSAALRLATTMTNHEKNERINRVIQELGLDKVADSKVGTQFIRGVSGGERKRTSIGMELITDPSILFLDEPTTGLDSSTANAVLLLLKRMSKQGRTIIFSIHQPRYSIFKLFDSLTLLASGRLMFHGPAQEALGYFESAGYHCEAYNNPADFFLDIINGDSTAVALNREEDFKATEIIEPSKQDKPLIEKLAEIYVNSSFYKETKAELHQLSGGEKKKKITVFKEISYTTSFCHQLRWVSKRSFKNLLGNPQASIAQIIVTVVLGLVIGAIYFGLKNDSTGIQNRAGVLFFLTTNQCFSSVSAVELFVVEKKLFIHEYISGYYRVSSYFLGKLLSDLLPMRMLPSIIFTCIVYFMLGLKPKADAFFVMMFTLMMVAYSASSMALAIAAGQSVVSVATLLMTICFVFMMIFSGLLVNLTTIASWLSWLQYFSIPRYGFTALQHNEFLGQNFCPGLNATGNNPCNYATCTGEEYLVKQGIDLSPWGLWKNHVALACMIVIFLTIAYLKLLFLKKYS
The class given is cell-based. The following applies: for Percent Inhibition (%) of the fluorescent substrate: BCRP, mitoxantrone efflux, human cancer cells. In a few lines:
as §1

The target of data set [1] is P-gp (Homo sapiens, UniProt P08183). Briefly: Human PET imaging at baseline and during tariquidar infusion. The data set is classed as in vivo. In a few lines: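 Radioligand was given as a 376 ± 8 MBq bolus, followed by a 2-h dynamic PET with arterial sampling and HPLC metabolite separation. VT came from a three-tissue model including the acid metabolite, in six central regions. Paired one-tailed t-test.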

The conditions of data set [2]: humans, ref Ryu et al., 2007, cited from earlier work.
Data set [3] has as its target P-gp (Mus musculus, UniProt P21447). As to the kind of experiment: Ex vivo brain to plasma ratio of parent radioligand in P-gp knockout mice. The following applies: P-gp KO mice, 30 min after iv injection, n=3. In a few lines: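 Wild-type, P-gp KO, BCRP KO and P-gp/BCRP KO mice (n=3 per group, 25.3 ± 1.2 g) were anesthetised with 1.5% isoflurane in oxygen. Radioligand (166 ± 49 µCi; 826 ± 205 mCi/µmol) was given iv via tail-vein cannula. At 30 min, blood was taken by cardiac puncture and brain excised. Parent was quantified by reversed-phase radio-HPLC with γ-counting. Brain/plasma parent ratios were compared across groups (mean ± SEM).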

The subject of data set [4] is P-gp. Conditions: rats pretreated with tariquidar; ref Choi et al., 2016; cited from earlier work.

P-gp (Homo sapiens, UniProt P08183), sequence (P08183 whole entry, the tested form may be a part): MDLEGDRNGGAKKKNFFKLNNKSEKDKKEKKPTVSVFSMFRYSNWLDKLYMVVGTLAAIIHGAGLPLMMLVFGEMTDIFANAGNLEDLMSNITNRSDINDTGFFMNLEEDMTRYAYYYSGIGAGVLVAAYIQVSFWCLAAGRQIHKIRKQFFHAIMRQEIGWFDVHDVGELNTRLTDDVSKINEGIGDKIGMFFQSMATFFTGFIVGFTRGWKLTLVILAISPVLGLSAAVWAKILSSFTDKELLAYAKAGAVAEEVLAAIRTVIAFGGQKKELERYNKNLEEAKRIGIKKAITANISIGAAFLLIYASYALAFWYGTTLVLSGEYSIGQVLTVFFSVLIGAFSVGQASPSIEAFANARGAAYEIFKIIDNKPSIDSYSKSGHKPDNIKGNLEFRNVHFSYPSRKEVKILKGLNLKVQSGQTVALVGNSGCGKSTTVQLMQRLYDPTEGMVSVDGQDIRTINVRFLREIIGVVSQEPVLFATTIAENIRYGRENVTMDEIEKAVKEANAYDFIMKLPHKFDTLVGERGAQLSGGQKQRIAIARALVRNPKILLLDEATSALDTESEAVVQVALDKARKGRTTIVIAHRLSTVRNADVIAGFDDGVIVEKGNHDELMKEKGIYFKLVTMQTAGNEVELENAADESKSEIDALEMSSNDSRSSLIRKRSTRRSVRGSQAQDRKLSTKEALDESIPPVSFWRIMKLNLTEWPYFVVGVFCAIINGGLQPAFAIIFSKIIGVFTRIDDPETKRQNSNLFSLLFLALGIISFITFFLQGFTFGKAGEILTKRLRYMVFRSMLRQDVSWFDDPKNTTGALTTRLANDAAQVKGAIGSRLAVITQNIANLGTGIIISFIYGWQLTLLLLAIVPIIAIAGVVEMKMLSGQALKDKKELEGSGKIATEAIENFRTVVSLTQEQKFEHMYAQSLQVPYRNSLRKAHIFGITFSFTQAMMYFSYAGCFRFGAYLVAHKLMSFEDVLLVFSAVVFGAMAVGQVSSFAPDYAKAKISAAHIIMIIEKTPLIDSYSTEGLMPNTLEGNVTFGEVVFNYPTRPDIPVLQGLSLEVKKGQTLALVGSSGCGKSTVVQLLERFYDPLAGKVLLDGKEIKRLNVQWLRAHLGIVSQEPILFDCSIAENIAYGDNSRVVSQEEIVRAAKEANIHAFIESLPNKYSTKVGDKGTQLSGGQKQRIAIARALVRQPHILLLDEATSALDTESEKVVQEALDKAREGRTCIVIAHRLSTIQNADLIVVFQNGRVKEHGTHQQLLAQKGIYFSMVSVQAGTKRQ
P-gp (ABCB1), sequence (P08183 whole entry): as the sequence (P08183 whole entry, the tested form may be a part) above
MRP1 (ABCC1), sequence (P33527 whole entry): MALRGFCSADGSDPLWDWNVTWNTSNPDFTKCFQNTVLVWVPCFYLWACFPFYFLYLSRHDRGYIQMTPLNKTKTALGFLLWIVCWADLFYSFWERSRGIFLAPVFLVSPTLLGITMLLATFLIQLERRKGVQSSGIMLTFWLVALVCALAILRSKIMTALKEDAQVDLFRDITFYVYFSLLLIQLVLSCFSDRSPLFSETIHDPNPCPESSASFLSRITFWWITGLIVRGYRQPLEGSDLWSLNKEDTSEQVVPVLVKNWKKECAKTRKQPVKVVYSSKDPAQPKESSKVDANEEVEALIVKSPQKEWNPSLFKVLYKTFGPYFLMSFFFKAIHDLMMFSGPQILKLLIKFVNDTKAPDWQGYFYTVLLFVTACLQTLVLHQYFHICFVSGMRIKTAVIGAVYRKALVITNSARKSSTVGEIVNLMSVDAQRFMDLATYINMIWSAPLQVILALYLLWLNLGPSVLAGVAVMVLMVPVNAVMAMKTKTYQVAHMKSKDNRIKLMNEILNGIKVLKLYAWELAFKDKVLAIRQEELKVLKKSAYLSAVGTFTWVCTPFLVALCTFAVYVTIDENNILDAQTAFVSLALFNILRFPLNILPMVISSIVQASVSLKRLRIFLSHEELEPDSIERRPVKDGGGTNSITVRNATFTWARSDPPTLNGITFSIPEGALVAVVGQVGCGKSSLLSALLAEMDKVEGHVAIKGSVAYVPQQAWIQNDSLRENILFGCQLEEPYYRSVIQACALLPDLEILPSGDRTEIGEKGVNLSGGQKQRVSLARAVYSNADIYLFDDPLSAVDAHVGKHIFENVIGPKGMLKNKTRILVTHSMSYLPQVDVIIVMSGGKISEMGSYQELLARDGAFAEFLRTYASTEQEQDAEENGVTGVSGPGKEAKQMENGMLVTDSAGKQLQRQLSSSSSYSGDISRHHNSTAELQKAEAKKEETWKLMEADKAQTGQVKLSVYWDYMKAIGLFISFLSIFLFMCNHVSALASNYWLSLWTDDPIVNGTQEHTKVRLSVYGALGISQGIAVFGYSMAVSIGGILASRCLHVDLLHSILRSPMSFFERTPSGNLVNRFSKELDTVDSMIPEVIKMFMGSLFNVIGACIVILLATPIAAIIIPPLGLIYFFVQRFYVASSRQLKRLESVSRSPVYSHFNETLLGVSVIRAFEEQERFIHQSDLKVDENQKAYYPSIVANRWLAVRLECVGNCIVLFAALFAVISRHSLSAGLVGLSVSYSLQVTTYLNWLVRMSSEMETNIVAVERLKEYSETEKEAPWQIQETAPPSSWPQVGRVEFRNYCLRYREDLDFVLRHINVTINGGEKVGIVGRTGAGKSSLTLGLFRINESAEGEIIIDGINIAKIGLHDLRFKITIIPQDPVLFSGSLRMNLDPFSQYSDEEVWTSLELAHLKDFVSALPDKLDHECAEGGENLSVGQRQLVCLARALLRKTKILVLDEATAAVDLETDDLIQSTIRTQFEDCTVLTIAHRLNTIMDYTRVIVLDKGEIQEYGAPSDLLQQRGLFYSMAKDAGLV

Regarding `COc1ccccc1N1CCN(CCN(C(=O)C2CCC(F)CC2)c2ccccn2)CC1` (stereo not shown) [FCWAY], the “Percent Inhibition (%) of the fluorescent substrate” value (shortened to “Percent Inhibition (%)”) was 0.8% on P-gp (ABCB1) (20 uM); 4.0% on P-gp (ABCB1) (50 uM); 3.1% on MRP1 (ABCC1) (20 uM); 5.4% on MRP1 (ABCC1) (50 uM); 6.8% at BCRP (ABCG2) (20 uM); 8.6% on BCRP (ABCG2) (50 uM). The “Substrate status for transporter (in vitro substrate inhibition)” value on P-gp (ABCB1) (P-gp overexpressing human cancer cells), on MRP1 (ABCC1) (MRP1 overexpressing human cancer cells) and at BCRP (ABCG2) (BCRP overexpressing human cancer cells) was “weak substrate” throughout.

Consider `COc1ccccc1N1CCN(CCN(C(=O)c2ccc(F)cc2)c2ccccn2)CC1` [MPPF, reference compound], for which the “Percent Inhibition (%)” value at MRP1 (ABCC1) (20 uM) is given as 13.1%; at MRP1 (ABCC1) (50 uM) it was 19.9%.

For the molecule `COc1ccccc1N1CCN(CCN(C(=O)C2CCC([18F])CC2)c2ccccn2)CC1` (stereo not shown) [^18F-FCWAY], the “Peak brain radioactivity uptake” value on P-gp [1] (baseline, after bolus injection, healthy subjects) is reported as “around 3 SUV”. For the same molecule, the “Change of non-displaceable binding potential (BPND) after tariquidar” value at P-gp [1] (i.v. tariquidar treatment, n=8) is recorded as “changed insignificantly”. Also, at P-gp [1] (tariquidar 2 or 4 mg/kg iv infusion, six brain regions, n=8), the “Increase in mean distribution volume (VT) with tariquidar treatment” value is reported as 60–100%. Further, the “Time of peak uptake in brain” value in data set [2] (with disulfiram administration) is “five to seven”. The “Time of peak in brain after injection” value in data set [2] (without disulfiram) is “one to three”. For the same molecule, the “Brain uptake (brain to plasma ratio) in comparison to wild type mice” value at P-gp [3] is on record as “increased”.

For `O=C(O)[C@H]1CC[C@H]([18F])CC1` [^18F-FC], on P-gp [1] (during most of the scan, radiometabolite), the “Estimated concentration in brain as percent of that of the parent radioligand” value was 2–3%. In addition, the “Concentration in brain compared to the total radioactivity” value at P-gp [1] (estimated by compartmental modeling, radiometabolite) was ~ 5%.

For the molecule `COc1ccccc1N1CCN(CCN(C(=O)C2CCC(C[18F])CC2)c2ccccn2)CC1` (stereo not shown) [^18F-Mefway], the “Increase of brain uptake after tariquidar pretreatment” value with P-gp [4] is recorded as 1.6 fold.

On to `CNC(=O)C(CCN1CCC(O)(c2ccc(Cl)cc2)CC1)(c1ccccc1)c1ccccc1` [dLop, desmethyl-loperamide, reference compound], for which the “Percent Inhibition (%)” value came out at 10.0% on P-gp (ABCB1) (20 uM) and 25.0% on P-gp (ABCB1) (50 uM).
